Results as given in ChEMBL document CHEMBL1132464, “Specific nonpeptide photoprobes as tools for the structural study of the angiotensin II AT(1) receptor” (J Med Chem, 1999).

What was measured:
[1] = molecular target: T1, Type-1 angiotensin II receptor A (Rattus norvegicus, UniProt P25095); test: The compound was evaluated for the inhibition of [125I]-Sar-AII binding to Angiotensin II receptor, type 1 from purified rat liver membranes.; type: cell membranes, Membrane
T1 sequence (P25095 whole entry): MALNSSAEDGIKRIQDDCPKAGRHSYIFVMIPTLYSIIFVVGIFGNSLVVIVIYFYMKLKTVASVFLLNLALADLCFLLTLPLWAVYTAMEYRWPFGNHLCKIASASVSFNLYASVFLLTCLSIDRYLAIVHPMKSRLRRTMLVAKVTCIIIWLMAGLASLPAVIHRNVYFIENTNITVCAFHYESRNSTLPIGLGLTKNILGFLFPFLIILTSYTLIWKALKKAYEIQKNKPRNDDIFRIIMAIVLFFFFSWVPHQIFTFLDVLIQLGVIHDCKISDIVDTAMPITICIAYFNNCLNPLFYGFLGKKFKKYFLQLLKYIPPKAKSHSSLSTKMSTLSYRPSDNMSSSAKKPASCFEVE
Summary of the method: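 Purified rat liver membranes (AT1 only), 10 μg protein/assay, competition against [125I]Sar1-AII tracer for 30 min at 30 °C in 50 mM phosphate pH 7.4, 5 mM MgCl2, 0.1 mg/mL bacitracin, 0.6% Me2SO, no BSA; triplicates; GF/C filtration; Ki via Ekins equation.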

Oryctolagus cuniculus = organism: Oryctolagus cuniculus; test: The compound was evaluated for the inhibition of AII-induced contraction in the rabbit aorta strips.; type: functional
Summary of the method: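 Rabbit aortic rings (4 mm) in 37 °C organ baths, Krebs-Henseleit gassed O2/CO2 95/5, passive tension 2 g, isometric tension recorded; three to five antagonist concentrations, one per ring, against 3 nM AII contraction; IC50 = concentration halving AII response; mean of six experiments.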

[2] = molecular target: T1, Type-1 angiotensin II receptor A; test: The compound was evaluated for the direct binding of tritiated compound to the recombinant Angiotensin II receptor, type 1 stably expressed in CHO cells.; type: cell-based
Summary of the method: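 Intact CHO cells stably expressing rat AT1A, grown to confluence (~5 × 10^5 cells/well), incubated 4 h at 4 °C with graded tritiated ligand in PBS pH 7.4, 5 mM MgCl2, 0.1 mg/mL bacitracin, 0.6% Me2SO; nonspecific binding with excess Sar1-AII or unlabeled nonpeptide; ice-cold washes, NaOH lysis, scintillation counting; Kd by Scatchard analysis, mean of four experiments.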

[3] = molecular target: T2, Type-1 angiotensin II receptor A (Rattus norvegicus) (UniProt P25095); test: The compound was evaluated for irreversible binding to [125I]Sar-AII in CHO cells expressing the Angiotensin II receptor, type 1 with UV irradiation.; type: cell-based
T2 sequence (whole entry): T1 sequence (P25095 whole entry)
Summary of the method: (§1)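 CHO cells stably expressing rat AT1A receptor in 24-well clusters; incubated 4 h at 4 °C in dark with photoactivatable ligand (nonpeptide 50 or 10 nM; peptide azido probe 10 nM) in PBS pH 7.4, 5 mM MgCl2, 0.1 mg/mL bacitracin; washed, irradiated or not 5 min at 0 °C, 254 nm; two 30-min 30 °C dissociation incubations; remaining sites titrated with 5 nM [125I]Sar1-AII, 2 h, 4 °C; % of control, triplicates.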

[4] = molecular target: T2, Type-1 angiotensin II receptor A (Rattus norvegicus); test: The compound was evaluated for irreversible binding to [125I]Sar-AII in CHO cells expressing the Angiotensin II receptor, type 1 without UV irradiation.; type: cell-based; summary of the method: as §1

CCCCc1ncc(CNc2ccccc2C(=O)O)n1Cc1ccc(C(=O)O)cc1
Ki [1]: 12.1 nM | IC50 (Oryctolagus cuniculus): 3.6 nM

[3H]c1nc(CCCC)n(Cc2ccc(C(=O)O)cc2)c1CNc1ccccc1C(=O)O
Kd [2]: 3.5 nM

CCCCc1ncc(CNc2ccccc2C(=O)O)n1Cc1ccc(C(=O)NS(=O)(=O)c2ccccc2Cl)cc1
Ki [1]: 2.5 nM | IC50 (Oryctolagus cuniculus): 0.8 nM

[3H]c1nc(CCCC)n(Cc2ccc(C(=O)O)cc2)c1C([3H])Nc1cc(N=[N+]=[N-])ccc1C(=O)O (stereo not given)
Kd [2]: 11.8 nM

[3H]c1ccc(S(=O)(=O)NC(=O)c2ccc(Cn3c(CNc4ccccc4C(=O)O)cnc3CCCC)cc2)c(Cl)c1
Kd [2]: 1.3 nM

CCCCc1ncc(CNc2ccccc2C(=O)O)n1Cc1ccc(C(=O)NS(=O)(=O)c2ccccc2N=[N+]=[N-])cc1
Ki [1]: 1.5 nM | Control [3]: 55% | Control [4]: 50% | IC50 (Oryctolagus cuniculus): 3.5 nM

CCCCc1ncc(CNc2cc(N=[N+]=[N-])ccc2C(=O)O)n1Cc1ccc(C(=O)O)cc1
Ki [1]: 22 nM | Control [3]: 64% | Control [4]: 91% | IC50 (Oryctolagus cuniculus): 6.3 nM
